The source made the active and inactive calls. The rule behind the calls is not given here.
What was measured:
[1] = biological target: T1, 5-hydroxytryptamine receptor 2A (Homo sapiens, UniProt P28223); experiment: Activity at human 5HT2A receptor expressed in HEK293 cells assessed as [3H]inositol phosphate production by scintillation counting; assay type: functional, cell-based
Procedure, shortened: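 HEK-293 cells transiently transfected with a mutated, constitutively active h5-HT2A receptor, labeled 18 h with […] [3H]myoinositol in serum- and myoinositol-free DMEM. Then 3 h at 37 °C in HBSS with LiCl (10 mM final), pargyline and compound. Lysis with ice-cold 0.1 M formic acid; total [3H]IP separated on AG1-X8 resin and counted by scintillation. Inverse-agonist pIC50.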

[2] = biological target: T2, 5-hydroxytryptamine receptor 2C (Homo sapiens, UniProt P28335); experiment: Displacement of [3H]DOI from human recombinant 5HT2C receptor expressed in HEK293 cells by scintillation counting; assay type: cell-based; settings: in the assay text read “[125I]DOI” for “[3H]DOI”
T2 sequence (P28335 whole entry): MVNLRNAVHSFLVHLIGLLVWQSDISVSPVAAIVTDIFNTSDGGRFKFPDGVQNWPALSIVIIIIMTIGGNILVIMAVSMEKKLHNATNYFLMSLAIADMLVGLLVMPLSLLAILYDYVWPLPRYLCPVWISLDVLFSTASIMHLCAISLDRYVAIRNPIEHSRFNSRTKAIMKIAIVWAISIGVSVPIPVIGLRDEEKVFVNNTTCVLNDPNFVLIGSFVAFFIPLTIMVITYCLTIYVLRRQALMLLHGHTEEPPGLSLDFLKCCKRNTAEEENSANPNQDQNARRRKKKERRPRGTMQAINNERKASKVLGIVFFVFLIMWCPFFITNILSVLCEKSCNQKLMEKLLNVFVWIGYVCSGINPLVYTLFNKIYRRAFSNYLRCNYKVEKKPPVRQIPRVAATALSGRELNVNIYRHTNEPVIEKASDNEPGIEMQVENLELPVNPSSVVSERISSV
Procedure, shortened: (§1)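 Crude membranes (5-25 μg protein) from HEK293 cells stably expressing human 5-HT2A or 5-HT2C. Radioligand [125I]DOI at 0.5 nM final; 10 μM cold DOI defines nonspecific binding. Buffer 20 mM HEPES pH 7.4, 10 mM MgCl2; 1 h at room temperature. Eight concentrations (1 pM–10 μM), each in triplicate. Vacuum filtration on GF/C, Tris wash, scintillation counting; pKi.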

[3] = biological target: T1, 5-hydroxytryptamine receptor 2A; experiment: Displacement of [3H]DOI from human recombinant 5HT2A receptor expressed in HEK293 cells by scintillation counting; assay type: cell-based; settings: in the assay text read “[125I]DOI” for “[3H]DOI”; procedure, shortened: as §1
[4] = biological target: T1, 5-hydroxytryptamine receptor 2A; experiment: Displacement of [125I]DOI from human recombinant 5HT2A receptor expressed in HEK293 cells by scintillation counting
[5] = biological target: T2, 5-hydroxytryptamine receptor 2C; experiment: Displacement of [125I]DOI from human recombinant 5HT2C receptor expressed in HEK293 cells by scintillation counting
Rattus norvegicus [6] = experiment: Effect on behavioral activity in po dosed Sprague-Dawley rat assessed as reversal of DOI-induced inhibition of rearing behavior; assay type: functional
Procedure, shortened: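 Adult male Sprague-Dawley rats dosed orally with compound 45 min before DOI (0.3 mg/kg), which lowers rearing. Fifteen minutes later, rearing recorded in photocell-monitored locomotor activity cages. A dose-response curve for reversal of DOI-induced rearing decrease yields an ED50.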

[7] = Half life in Wistar rat at 1.4 mg/kg, po; assay type: ADME, organism-based; design: dose 1.4 mg/kg, route oral; settings: in vivo
Procedure, shortened: (§2)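 Male Wistar rats, fasted overnight, single oral dose in 80% Tween-80/20% water. Jugular vein blood sampled serially over 24 h ([…]); sodium-heparin plasma stored at -70 °C, quantified by HPLC/MS/MS (LLOQ 1 ng/mL, ULOQ 2000 ng/mL). n = 2-3 animals; noncompartmental analysis; values as mean ± SD.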

[8] = Tmax in Wistar rat at 1.4 mg/kg, po; assay type: ADME, organism-based; design: dose 1.4 mg/kg, route oral; settings: in vivo; procedure, shortened: as §2
Rattus norvegicus [9] = experiment: Effect on behavioral activity in Wistar rat assessed as increase in non-rapid eye movement delta power at 1.4 mg/kg, po after 2 hrs; assay type: functional, organism-based; design: dose 1.4 mg/kg
Procedure, shortened: (§3)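 Male Wistar rats (300 ± 25 g) implanted for continuous EEG/EMG recording, 1 week recovery. Repeated-measures design: each rat received each treatment, including 80% Tween-80 vehicle, in random order by oral gavage. Non-REM sleep parameters scored hourly after dosing; at least five rats per compound.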

[10] = AUC (0 to infinity) in Wistar rat at 1.4 mg/kg, po; assay type: ADME, organism-based; design: time infinity, dose 1.4 mg/kg, route oral; settings: plasma; procedure, shortened: as §2
[11] = Cmax in Wistar rat at 1.4 mg/kg, po; assay type: ADME, organism-based; design: dose 1.4 mg/kg, route oral; settings: in vivo; procedure, shortened: as §2
Rattus norvegicus [12] = experiment: Effect on behavioral activity in Wistar rat assessed as decrease in number of non-rapid eye movement bouts at 1.4 mg/kg, po after 2 hrs; assay type: functional, organism-based; design: dose 1.4 mg/kg; procedure, shortened: as §3
Rattus norvegicus [13] = experiment: Effect on behavioral activity in Wistar rat assessed as increase in non-rapid eye movement delta power at 1.4 mg/kg, po after 1 hr; assay type: functional, organism-based; design: dose 1.4 mg/kg; procedure, shortened: as §3
[14] = Half life in Wistar rat at 1.5 mg/kg, po; assay type: ADME, organism-based; design: dose 1.5 mg/kg, route oral; settings: in vivo; procedure, shortened: as §2
[15] = biological target: 5-hydroxytryptamine receptor 2A (Rattus norvegicus, UniProt P14842); experiment: Displacement of [125I]DOI from rat recombinant 5HT2A receptor by scintillation counting
Sequence of 5-hydroxytryptamine receptor 2A (Rattus norvegicus, UniProt P14842) (P14842 whole entry): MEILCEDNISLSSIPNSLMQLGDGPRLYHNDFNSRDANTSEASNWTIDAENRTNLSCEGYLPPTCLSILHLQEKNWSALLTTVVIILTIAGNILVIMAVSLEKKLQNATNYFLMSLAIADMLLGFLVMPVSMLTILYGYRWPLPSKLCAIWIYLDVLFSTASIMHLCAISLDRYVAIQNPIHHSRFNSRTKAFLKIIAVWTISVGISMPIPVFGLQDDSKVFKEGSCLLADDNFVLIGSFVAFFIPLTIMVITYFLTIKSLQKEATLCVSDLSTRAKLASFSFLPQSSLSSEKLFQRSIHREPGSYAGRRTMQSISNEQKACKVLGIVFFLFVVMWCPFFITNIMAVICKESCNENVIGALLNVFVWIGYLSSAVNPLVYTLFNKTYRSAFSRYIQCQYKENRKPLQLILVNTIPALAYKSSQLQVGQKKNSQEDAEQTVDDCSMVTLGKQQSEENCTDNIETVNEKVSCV

[16] = Cmax in Wistar rat at 1.5 mg/kg, po; assay type: ADME, organism-based; design: dose 1.5 mg/kg, route oral; settings: in vivo; procedure, shortened: as §2
[17] = AUC (0 to infinity) in Wistar rat at 1.5 mg/kg, po; assay type: ADME, organism-based; design: time infinity, dose 1.5 mg/kg, route oral; settings: plasma; procedure, shortened: as §2
[18] = Tmax in Wistar rat at 1.5 mg/kg, po; assay type: ADME, organism-based; design: dose 1.5 mg/kg, route oral; settings: in vivo; procedure, shortened: as §2
Rattus norvegicus [19] = experiment: Effect on behavioral activity in Wistar rat assessed as increase in non-rapid eye movement delta power at 1.4 mg/kg, po after 4 hrs; assay type: functional, organism-based; design: dose 1.4 mg/kg; procedure, shortened: as §3
Rattus norvegicus [20] = experiment: Effect on behavioral activity in Wistar rat assessed as increase in non-rapid eye movement bout length at 1.4 mg/kg, po after 1 hrs; assay type: functional, organism-based; design: dose 1.4 mg/kg; procedure, shortened: as §3

T1 sequence (P28223 whole entry): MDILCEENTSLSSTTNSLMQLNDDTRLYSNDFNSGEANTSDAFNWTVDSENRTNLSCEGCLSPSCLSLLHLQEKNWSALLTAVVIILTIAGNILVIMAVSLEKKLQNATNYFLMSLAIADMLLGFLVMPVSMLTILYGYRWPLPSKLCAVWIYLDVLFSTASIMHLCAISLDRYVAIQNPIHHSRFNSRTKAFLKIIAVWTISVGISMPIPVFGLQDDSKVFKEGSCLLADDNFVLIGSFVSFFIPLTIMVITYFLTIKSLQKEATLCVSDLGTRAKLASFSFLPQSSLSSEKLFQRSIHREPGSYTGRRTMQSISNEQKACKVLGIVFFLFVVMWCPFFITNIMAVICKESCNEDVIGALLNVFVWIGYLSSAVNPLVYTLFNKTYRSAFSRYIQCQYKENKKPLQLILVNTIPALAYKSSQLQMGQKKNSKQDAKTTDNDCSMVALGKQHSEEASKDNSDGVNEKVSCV

Row | SMILES | IC50 ([1]; read-out: pIC50 (converted)) | Ki [2] | Ki [3] | Ki [4] | Ki [5] | further results
1 | COc1ccc(NC(=O)Nc2ccc(Cl)cc2Cl)cc1-c1c(Br)cnn1C | 1.26 nM | 25.1 nM | 0.2 nM |  |  | 
2 | COc1ccc(NC(=O)Nc2cccc(F)c2)cc1-c1c(Br)cnn1C | 0.794 nM |  |  | 0.316 nM | 39.8 nM | 
3 | COc1ccc(NC(=O)Nc2cccc(C(C)=O)c2)cc1-c1c(Br)cnn1C | 3.98 nM | 251 nM | 2.51 nM |  |  | 
4 | COc1ccc(NC(=O)Nc2ccc(F)cc2)cc1-c1c(Br)cnn1C(C)C | 1 nM |  | 0.251 nM |  | 3.98 nM | 
5 | Cn1ncc(Br)c1-c1cccc(NC(=O)Nc2ccc(OC(F)(F)F)cc2)c1 |  |  |  |  |  | IC50 [1]: 120 nM
6 | COc1ccc(NC(=O)Nc2ccc(F)cc2)cc1-c1c(Br)cnn1C | 0.251 nM |  | 0.251 nM |  | 31.6 nM | ED50 (Rattus norvegicus [6]): 0.7 mg/kg; half-life [7]: 2 h; Tmax [8]: 4 h; Activity (Rattus norvegicus [9]): Active; AUC(0-inf) [10]: 507 ng·h/mL; Cmax [11]: 85 ng/mL; Activity (Rattus norvegicus [12]): Active; Activity (Rattus norvegicus [13]): Active
7 | COc1ccc(NC(=O)Nc2ccc(F)cc2F)cc1-c1c(Cl)cnn1C | 1 nM |  |  | 0.631 nM | 316 nM | 
8 | Cn1ncc(Br)c1-c1cc(NC(=O)Nc2ccc(Cl)cc2)ccc1OCCc1ccccc1 | 50.1 nM | 794 nM |  | 6.31 nM |  | 
9 | Cn1ncc(Br)c1-c1cc(NC(=O)Nc2ccc(Cl)cc2)ccc1OC(F)(F)F | 15.8 nM | 15.8 nM | 0.794 nM |  |  | 
10 | COc1ccc(NC(=O)Nc2ccc(Cl)cc2)cc1-c1c(Cl)cnn1C | 0.501 nM | 10 nM | 0.158 nM |  |  | ED50 (Rattus norvegicus [6]): 0.7 mg/kg; Activity (Rattus norvegicus [9]): Active; half-life [14]: 5 h; Ki [15]: 2 nM; Cmax [16]: 41 ng/mL; AUC(0-inf) [17]: 478 ng·h/mL; Tmax [18]: 6 h
11 | Cn1ncc(Br)c1-c1cccc(NC(=O)Nc2ccc(Cl)cc2)c1 |  |  |  |  |  | IC50 [1]: 19 nM
12 | COc1ccc(NC(=O)Nc2cccc(C#N)c2)cc1-c1c(Br)cnn1C | 6.31 nM |  | 0.501 nM |  | 63.1 nM | 
13 | COc1ccc(NC(=O)Nc2ccc(Cl)cc2)cc1-c1ccnn1C | 1 nM | 158 nM |  |  |  | 
14 | COc1ccc(NC(=O)Nc2ccc(C(C)C)cc2)cc1-c1c(Br)cnn1C | 2.51 nM | 25.1 nM |  | 0.316 nM |  | 
15 | COc1ccc(NC(=O)Nc2ccc(F)c(F)c2)cc1-c1c(Cl)cnn1C | 0.501 nM | 25.1 nM | 0.251 nM |  |  | 
16 | COc1ccc(NC(=O)Nc2ccc(F)cc2F)cc1-c1c(Br)cnn1C [NELOTANSERIN] | 0.631 nM | 158 nM |  | 0.631 nM |  | ED50 (Rattus norvegicus [6]): 0.7 mg/kg; half-life [7]: 3 h; Tmax [8]: 3 h; Activity (Rattus norvegicus [19]): Active; AUC(0-inf) [10]: 298 ng·h/mL; Activity (Rattus norvegicus [20]): Active; Ki [15]: 5.01 nM; Cmax [11]: 44 ng/mL; Activity (Rattus norvegicus [12]): Active
17 | COc1ccc(NC(=O)Nc2ccc(Cl)cc2C(F)(F)F)cc1-c1c(Br)cnn1C | 2.51 nM | 126 nM | 0.501 nM |  |  | 
18 | COc1ccc(NC(=O)Nc2cc(C(F)(F)F)cc(C(F)(F)F)c2)cc1-c1c(Br)cnn1C | 2 nM |  |  | 0.398 nM | 31.6 nM | 
